Experimental data: ChEMBL document CHEMBL4725355, “Design, Synthesis, and Preclinical Evaluation of 3-Methyl-6-(5-thiophenyl)-1,3-dihydro-imidazo[4,5-b]pyridin-2-ones as Selective GluN2B Negative Allosteric Modulators for the Treatment of Mood Disorders” (J Med Chem, 2020)

How the values were obtained:
[1] = AUC (infinity) in monkey at 0.1 mg/kg, iv by LC-MS/MS analysis; type: ADME, organism-based, Macaca mulatta; set-up: time infinity, route intravenous, dose 0.1 mg/kg; conditions: rhesus monkey, in vivo
[2] = Displacement of 3-[3H] 1-(azetidin-1-yl)-2-[6-(4-fluoro-3-methyl-phenyl)pyrrolo[3,2-b]pyridin-1-yl]ethanone from GluN1a/GluN2B receptor in […] measured after 2 hrs by liquid scintillation counting method; type: tissue-based, Cortex
[3] = Drug level in Sprague-Dawley rat brain hippocampus at 0.03 mg/kg, iv after 120 min by LC-MS/MS analysis; type: ADME, organism-based; conditions: read-out: Drug uptake
Procedure, shortened: (§1)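 Single i.v. dose of 0.03 mg/kg in 50% (w/v) PEG/water, pH 7.4; rats n=3 per group, killed at 5, 10, 30, 60 and 120 min. Cerebellum, cortex, striatum and hippocampus dissected, weighed and homogenized; drug quantified by LC-MS/MS and normalized to tissue weight. P<0.05 taken as significant versus cerebellum.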

[4] = AUC (infinity) in Sprague-Dawley rat at 0.5 mg/kg, iv by LC-MS/MS analysis; type: ADME, organism-based; set-up: route intravenous, time infinity, dose 0.5 mg/kg; conditions: in vivo
Procedure, shortened: (§2)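 Rat PK with IV and PO dosing, n=3. The usual doses were 0.5 mg/kg IV and 2.5 mg/kg PO in 20% HP-β-CD. One compound was instead given at 0.1 mg/kg IV and 0.5 mg/kg PO.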

[5] = Tmax in mouse at 2.5 mg/kg, po by LC-MS/MS analysis; type: ADME, organism-based; conditions: in vivo
[6] = Solubility of compound in phosphate buffer at pH 2 measured after 3 days; type: physicochemical; conditions: time 3 day
Procedure, shortened: (§3)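 Solubility in aqueous buffer at pH 2 and pH 7, and in simulated gastric and intestinal fluids.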

[7] = Metabolic stability in rat liver microsomes assessed as extraction ratio at 1 uM after 5 to 60 mins in presence of NADPH by LC-MS/MS analysis; type: ADME, Microsome; conditions: time 5-60 min, read-out: ERH
Procedure, shortened: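 Human and rat liver microsomes, run in duplicate; stability reported as microsomal extraction ratio.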

[8] = AUC (infinity) in mouse at 0.5 mg/kg, iv by LC-MS/MS analysis; type: ADME, organism-based; set-up: time infinity, route intravenous, dose 0.5 mg/kg; conditions: in vivo
[9] = Tmax in Sprague-Dawley rat at 250 mg/kg, po administered via gavage after 24 hrs using nanosuspension formulation by LC-MS/MS analysis; type: ADME, organism-based; conditions: in vivo
Procedure, shortened: (§4)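 Single oral gavage of a nanosuspension (API:polymer 4:1), diluted with vehicle on the dosing day, at 100, 250 or 500 mg/kg to male Sprague Dawley rats, 3 per dose. Plasma was sampled from 0.5 to 24 h.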

[10] = Displacement of 3-[3H] 1-(azetidin-1-yl)-2-[6-(4-fluoro-3-methyl-phenyl)pyrrolo[3,2-b]pyridin-1-yl]ethanone from GluN1a/GluN2B receptor in rat cortex membranes measured after 2 hrs by liquid scintillation counting method; type: cell membranes
Procedure, shortened: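 Rat adult cortex was homogenized in 50 mM Tris pH 7.4, and membranes were washed by centrifugation. Membranes were incubated with the [3H] pyrrolopyridine tracer and test compound for 2 h at room temperature with shaking. Non-specific binding was defined with 10 µM CP-101,606. Bound tracer was separated by filtration on PEI-soaked GF/B filters and counted by liquid scintillation. Ki was obtained from a competition fit using tracer Kd; three independent runs in duplicate.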

[11] = Tmax in Sprague-Dawley rat at 100 mg/kg, po administered via gavage after 24 hrs using nanosuspension formulation by LC-MS/MS analysis; type: ADME, organism-based; conditions: in vivo; procedure, shortened: as §4
[12] = Half life in dog at 0.5 mg/kg, po by LC-MS/MS analysis; type: ADME, organism-based, Canis lupus familiaris; conditions: in vivo
[13] = Half life in Sprague-Dawley rat at 0.5 mg/kg, iv by LC-MS/MS analysis; type: ADME, organism-based; conditions: in vivo
[14] = Solubility of compound in phosphate buffer at pH 7 measured after 3 days; type: physicochemical; conditions: time 3 day; procedure, shortened: as §3
[15] = Half life in monkey at 0.1 mg/kg, iv by LC-MS/MS analysis; type: ADME, organism-based, Macaca mulatta; conditions: rhesus monkey, in vivo
[16] = Half life in mouse at 0.5 mg/kg, iv by LC-MS/MS analysis; type: ADME, organism-based; conditions: in vivo
[17] = Drug level in Sprague-Dawley rat brain cerebellum at 0.03 mg/kg, iv after 30 min by LC-MS/MS analysis; type: ADME, organism-based; conditions: read-out: Drug uptake; procedure, shortened: as §1
[18] = Cmax in dog at 0.5 mg/kg, po by LC-MS/MS analysis; type: ADME, organism-based, Canis lupus familiaris; set-up: route oral, dose 0.5 mg/kg; conditions: in vivo
[19] = Protein binding in human plasma assessed as unbound fraction at 0.5 uM after 6 hrs by equilibrium dialysis method; type: ADME, cell-free
[20] = Volume of distribution at steady state in dog at 0.1 mg/kg, iv by LC-MS/MS analysis; type: ADME, organism-based, Canis lupus familiaris; conditions: in vivo, read-out: Vdss
[21] = Solubility of compound in 50% polyethylene glycol 400; type: physicochemical
Procedure, shortened: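 Solubility of the compound assessed in dosing excipients, including 30% SBE-β-CD, 50% PEG-400 and 20% HP-β-CD. The aim was a solution usable for rat dosing; the 20% HP-β-CD formulation was checked for a 0.1 mg/mL solution to support a 0.5 mg/kg dose.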

[22] = Drug level in Sprague-Dawley rat brain hippocampus at 0.03 mg/kg, iv after 30 min by LC-MS/MS analysis; type: ADME, organism-based; conditions: read-out: Drug uptake; procedure, shortened: as §1
[23] = Cmax in Sprague-Dawley rat at 2.5 mg/kg, po by LC-MS/MS analysis; type: ADME, organism-based; set-up: route oral, dose 2.5 mg/kg; conditions: in vivo; procedure, shortened: as §2
[24] = target: Cytochrome P450 3A4 (Homo sapiens, UniProt P08684); test: Inhibition of CYP3A4 in human liver microsomes using testosterone as substrate measured after 15 mins by LC-MS/MS analysis; type: ADME
Sequence of Cytochrome P450 3A4 (P08684 whole entry, canonical isoform): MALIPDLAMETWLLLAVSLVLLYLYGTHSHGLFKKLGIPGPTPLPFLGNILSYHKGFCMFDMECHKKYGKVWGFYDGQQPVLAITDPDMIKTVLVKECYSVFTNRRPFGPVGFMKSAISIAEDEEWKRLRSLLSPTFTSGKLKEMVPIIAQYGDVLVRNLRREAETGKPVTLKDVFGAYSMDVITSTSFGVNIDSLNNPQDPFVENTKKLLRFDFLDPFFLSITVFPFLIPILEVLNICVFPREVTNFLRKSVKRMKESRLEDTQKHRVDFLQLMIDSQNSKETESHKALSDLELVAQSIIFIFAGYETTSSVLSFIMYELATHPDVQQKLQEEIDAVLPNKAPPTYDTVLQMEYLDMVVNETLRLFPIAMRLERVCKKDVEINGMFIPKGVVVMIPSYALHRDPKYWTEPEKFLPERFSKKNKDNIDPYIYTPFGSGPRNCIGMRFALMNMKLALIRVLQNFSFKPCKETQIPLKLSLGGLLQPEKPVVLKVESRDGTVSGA
Procedure, shortened: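 Human liver microsomes incubated with isoform-specific probe substrates and the test compound at concentrations up to 20 µM. IC50 derived from inhibition of metabolite formation; mean of two independent experiments, with known specific inhibitors as positive controls.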

[25] = AUC (0 to 24 hrs) in Sprague-Dawley rat at 100 mg/kg, po administered via gavage after 24 hrs using nanosuspension formulation by LC-MS/MS analysis; type: ADME, organism-based; set-up: route oral, dose 100 mg/kg, time <=24; conditions: in vivo
Procedure, shortened: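 Single oral gavage dose to male Sprague Dawley rats, 3 per dose level. Vehicles were a standard suspension in 5% HPMC (125, 250, 500 or 1000 mg/kg) or a nanosuspension (API:polymer 4:1), with stock diluted in vehicle on the day of dosing (100, 250 or 500 mg/kg). Blood was sampled at time points from 0.5 to 24 h.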

Cn1c(=O)n(CC(=O)N2CCC2)c2cc(-c3ccc(C(F)(F)F)s3)cnc21
AUC(0-inf) [1]: 190 ng·h/mL | Ki [2]: 15 nM | concentration at 2 h [3]: 10.1 ng/mL | AUC(0-inf) [4]: 277 ng·h/mL | Tmax [5]: 18 min | solubility at 72 h [6]: < 4 µM | hepatic extraction ratio at 1 µM [7]: < 0.17 | AUC(0-inf) [8]: 156 ng·h/mL | Tmax [9]: 162 min | Ki [10]: 16 nM | Tmax [11]: 162 min | half-life [12]: 42 min | half-life [13]: 48 min | solubility at 72 h [14]: < 4 µM | half-life [15]: 66 min | half-life [16]: 54 min | concentration at 0.5 h [17]: 13.8 ng/mL | Cmax [18]: 351 ng/mL | fraction unbound at 6 h, 0.5 µM [19]: 0.046 | Vd [20]: 0.8 L/kg | solubility [21]: < 1000 µg/mL | concentration at 0.5 h [22]: 22.7 ng/mL | Cmax [23]: 479 ng/mL | IC50 [24]: > 50000 nM | AUC(0-t) [25]: 51900 ng·h/mL
